{
  "source": "paper PMC8521312",
  "about": "(The EMBO Journal, 2021)",
  "key": {"[1]": {"system": "axonal Inpp5f mRNA", "test": "FISH of axonal Inpp5f mRNA in DRG neurons", "assay_type": "cell-based, rat", "settings": "10 µM AS1411 or control aptamer, 48 h, replated 18 h; n = 11–19 cells per sample; P < 0.05"}, "[2]": {"system": "AS1411 DNA aptamer", "test": "ELISA assay for AS1411-binding peptides", "settings": "0.04 μM aptamer, PBS, 1 h, room temperature, n = 3 technical replicates", "in_short": "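Streptavidin-coated wells were washed in PBS-T, loaded with 0.025 μM biotinylated peptide for 1 h at room temperature, and blocked with 1% BSA/PBS for 30 min at 37°C. DIG-labelled aptamer or control aptamer was added, then HRP anti-DIG (1/2,000 in 1% BSA-PBS, 30 min, 37°C). TMB substrate was read by absorbance at […]. PBS-T washes were done between steps.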"}, "[3]": {"system": "nucleolin-Kif5a motor complex", "settings": "ref Perry et al, 2016, cited from earlier work"}, "[4]": {"system": "nucleolin mRNA and protein", "test": "Nucleolin knockdown in DRG neurons", "assay_type": "cell-based, rat", "settings": "siRNA targeting 3′UTR of nucleolin mRNA, 50 nM printed for control siRNAs; 96 h", "in_short": "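Three hours after plating, neurons were transfected with control siRNA (50 nM as printed) or either of two siRNAs against the nucleolin 3′UTR using a lipid transfection reagent. Cultures were fixed 96 h later for FISH/immunofluorescence. Sister cultures gave mRNA by RT-ddPCR and protein by immunoblot (milk block, HRP secondary 1:10,000, ECL).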"}, "[5]": {"system": "DRG neurons", "test": "Hypotonic challenge", "assay_type": "cell-based, mouse", "settings": "ddH2O, 17–24 cells per sample, three biological repeats"}, "[6]": {"system": "HEK-293 cells", "test": "Hypotonic challenge", "assay_type": "cell-based, human", "settings": "ddH2O, n = 24 cells per sample, p < 0.05, p < 0.01"}},
  "note": "“Also recorded” adds a separate entry of the source.",
  "data": [
    {"molecule": "GGTGGTGGTGGTTGTGGTGGTGGTGG [AS1411]", "values": [
      {"measurement": "axonal Inpp5f mRNA (FISH)", "setting": "[1]", "result": "significant reduction in axonal Inpp5f mRNA"},
      {"measurement": "binding of aptamer to GAR-derived peptides of 22–28 residues", "setting": "[2]", "result": "showed binding"},
      {"measurement": "axonal growth", "setting": "[3]; AS1411 perturbation of kinesin–nucleolin interactions", "result": "accelerated axonal growth"},
      {"measurement": "association of nucleolin with Kif5a motor complex", "setting": "[3]", "result": "reduced; also recorded: perturbs the association of nucleolin with the Kif5a motor complex"},
      {"measurement": "nucleolin localization to axons", "setting": "[3]", "result": "perturbs nucleolin localization to axons"}
    ]},
    {"molecule": "siRNA 1: GUUGAAUGACAGAGCCUUUUU; siRNA 2: GGACAUUCCAAGACAGUAAUU", "values": [
      {"measurement": "endogenous nucleolin mRNA and protein", "setting": "[4]", "result": "significantly reduced"}
    ]},
    {"molecule": "Ncl ΔGAR: HA-Dendra2-nucleolin with a GAR domain deletion (protein, left off: HA, N-terminal, kept | Dendra2, N-terminal, kept) MVKLAKAGKTHGEAKKMAPPPKEVEEDSEDEEMSEDEDDSSGEEEVVIPQKKGKKATTTPAKKVVVSQTKKAAVPTPAKKAAVTPGKKAVATPAKKNITPAKVIPTPGKKGAAQAKALVPTPGKKGAATPAKGAKNGKNAKKEDSDEDEDEEDEDDSDEDEDDEEEDEFEPPIVKGVKPAKAAPAAPASEDEEDDEDEDDEEDDDEEEEDDSEEEVMEITTAKGKKTPAKVVPMKAKSVAEEEDDEEEDEDDEDEDDEEEDDEDDDEEEEEEEPVKAAPGKRKKEMTKQKEAPEAKKQKVEGSEPTTPFNLFIGNLNPNKSVNELKFAISELFAKNDLAVVDVRTGTNRKFGYVDFESAEDLEKALELTGLKVFGNEIKLEKPKGRDSKKVRAARTLLAKNLSFNITEDELKEVFEDAMEIRLVSQDGKSKGIAYIEFKSEADAEKNLEEKQGAEIDGRSVSLYYTGEKGQRQERTGKTSTWSGESKTLVLSNLSYSATKETLEEVFEKATFIKVPQNPHGKPKGYAFIEFASFEDAKEALNSCNKMEIEGRTIRLELQGSNSRSQPSKTLFVKGLSEDTTEETLKESFEGSVRARIVTDRETGSSKGFGFVDFNSEEDAKAAKEAMEDGEIDGNKVTLDWAKPKKPQGKKTKFE", "values": [
      {"measurement": "reduction of nucleolar signal on hypotonic challenge, FL vs ΔGAR", "setting": "[5]", "result": "no difference between full‐length and ΔGAR mutant nucleolin"},
      {"measurement": "reduction of nucleolar signal on hypotonic challenge, FL vs ΔGAR", "setting": "[6]", "result": "Significant differences between full‐length and GAR deletion nucleolin"}
    ]}
  ]
}
